Results from ChEMBL document CHEMBL4680079, “Discovery of a Quinoline-4-carboxamide Derivative with a Novel Mechanism of Action, Multistage Antimalarial Activity, and Potent in Vivo Efficacy” (J Med Chem, 2016).
Converted amounts (≈) assume the structure as drawn.

Columns and labels:
[1] = Intrinsic clearance in Sprague-Dawley rat liver microsomes at 0.5 uM in presence of NADPH incubated upto 30 mins by UPLC-MS/MS analysis; assay type: ADME, Microsome; conditions: 0.5 h
Outline: (§1)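 Compound at 0.5 μM incubated with female CD1 mouse, male Sprague-Dawley rat or pooled human liver microsomes (0.5 mg/mL, 50 mM potassium phosphate, pH 7.4). Reaction started with excess NADPH. Samples taken at 0-30 min, quenched in acetonitrile, analysed by UPLC-MS/MS. Verapamil used as control, single time course.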

Plasmodium berghei [2] = assay: Antiplasmodial activity against Plasmodium berghei infected in NMRI mouse assessed as reduction in parasitemia at 3 mg/kg, po QD for 4 days; assay type: functional; set-up: scale not given: the % may be the effect or the level left; conditions: time 4 day
Outline: (§2)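 Female NMRI mice (n=3 per group, randomized, not blinded) infected with GFP-transfected P. berghei ANKA. Oral dosing once daily for 4 days in 10% DMSO/40% PEG400/50% water or HPMC suspension vehicle. Parasitaemia measured by flow cytometry on blood collected 96 h after infection. Mice watched for toxicity over 4 h post-dose each day.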

Plasmodium berghei [3] = assay: Antiplasmodial activity against Plasmodium berghei ANKA infected in NMRI mouse assessed as survival days at 10 mg/kg, po QD for 4 days; assay type: functional; conditions: time 4 day
[4] = Half-life in NMRI mouse at 3 mg/kg, iv administered as bolus dose by UPLC-MS/MS analysis; assay type: ADME, organism-based; conditions: in vivo
Outline: (§3)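 Intravenous bolus solution, 3 mg free base/kg (5 mL/kg; 10% DMSO, 90% saline), given to female NMRI mice (n=3). Compound level in blood determined by UPLC-MS/MS. PK parameters derived from the blood concentration-time curve.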

[5] = Intrinsic clearance in rat hepatocytes; assay type: ADME, cell-based, Hepatocyte
Plasmodium berghei [6] = assay: Antiplasmodial activity against Plasmodium berghei ANKA infected in NMRI mouse assessed as reduction in parasitemia at 1 mg/kg, po QD for 4 days; assay type: functional; set-up: scale not given: the % may be the effect or the level left; conditions: time 4 day; outline: as §2
[7] = Kinetic aqueous solubility of the compound by laser nephelometry; assay type: physicochemical; conditions: read-out: Kinetic_solubility
Outline: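 Kinetic solubility measured by laser nephelometry. DMSO serial dilutions diluted into water to give final 100–5 μg/mL at 1.0% DMSO. Read immediately, in triplicate aliquots.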

Plasmodium berghei [8] = assay: Antiplasmodial activity against Plasmodium berghei ANKA infected in NMRI mouse assessed as survival days at 30 mg/kg, po QD for 4 days; assay type: functional; conditions: time 4 day
[9] = Hepatic extraction in rat during hepatic portal vein study; assay type: ADME; conditions: read-out: ERH
Plasmodium berghei [10] = assay: Antiplasmodial activity against Plasmodium berghei ookinete form assessed as growth inhibition incubated for 22 hrs by GFP-based fluorescence microscopic analysis; assay type: functional, organism-based
Plasmodium berghei [11] = assay: Antiplasmodial activity against GFP-transfected Plasmodium berghei ANKA infected in NMRI mouse assessed as reduction in parasitemia by measuring effective dose administered once daily oral dose for 4 days; assay type: functional; conditions: 96 h, time 4 day; outline: as §2
Plasmodium berghei [12] = assay: Antiplasmodial activity against Plasmodium berghei ANKA infected in NMRI mouse assessed as survival days at 3 mg/kg, po QD for 4 days; assay type: functional; conditions: time 4 day
Plasmodium falciparum [13] = assay: Antiplasmodial activity against late stage (IV/V) Plasmodium falciparum NF54 gametocytes transfected with GFP-LUC assessed as growth inhibition incubated for 72 hrs by mitotracker Red-CMXROS dye based fluorescence microscopic analysis; assay type: functional, organism-based; conditions: NF54, 72 h
Outline: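 NF54 pfs16-LUC-GFP stage IV–V gametocytes (10% parasitaemia, 0.1% haematocrit) exposed to compound in 0.4% DMSO, three concentrations per log, for 72 h at 37°C under 5% CO2/5% O2/90% N2. MitoTracker Red CM-H2Xros then added for 16 h and viable gametocytes counted by imaging.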

Plasmodium berghei [14] = assay: Antiplasmodial activity against Plasmodium berghei ANKA infected in NMRI mouse assessed as survival days at 1 mg/kg, po QD for 4 days; assay type: functional; conditions: time 4 day
Plasmodium falciparum [15] = assay: Antiplasmodial activity against chloroquine-sensitive Plasmodium falciparum 3D7 infected in human red blood cells assessed as growth inhibition by SYBR Green fluorescence assay; assay type: functional, organism-based, RBC; conditions: 3D7, Erythrocyte
Outline: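 P. falciparum 3D7 grown in 5% human red cells in RPMI 1640 (pH 7.3) with 0.5% Albumax II, hypoxanthine and gentamicin at 37°C under 1% O₂/3% CO₂. Growth measured by SYBR green fluorescence (ex 485/em 528 nm), with mefloquine as assay control. EC50 calculated.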

Plasmodium falciparum [16] = assay: Antiplasmodial activity against drug resistant Plasmodium falciparum V1/S by [3H]hypoxanthine incorporation assay; assay type: functional, organism-based
Outline: (§4)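 Strains (K1, W2, 7G8, TM90C2A, D6, V1/S resistant; NF54 sensitive) cultured by the Trager and Jensen method; EC50 determined in vitro from [3H]hypoxanthine incorporation.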

[17] = Oral bioavailability in NMRI mouse at 10 mg/kg administered via gavage by UPLC-MS/MS analysis; assay type: ADME, organism-based; conditions: in vivo
Outline: (§5)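 Female NMRI mice (n=3) dosed by oral gavage as a solution at 10 mg free base/kg (10 mL/kg; vehicle 5 or 10% DMSO, 40% PEG400). Blood levels measured by UPLC-MS/MS. Parameters derived from the blood concentration-time curve.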

[18] = Tmax in NMRI mouse at 10 mg/kg, po administered as gavage by UPLC-MS/MS analysis; assay type: ADME, organism-based; conditions: in vivo; outline: as §5
[19] = target: Voltage-gated inwardly rectifying potassium channel KCNH2 (Homo sapiens, UniProt Q12809); assay: Inhibition of human ERG by IonWorks patch-clamp electrophysiology method
Voltage-gated inwardly rectifying potassium channel KCNH2, sequence (Q12809 whole entry): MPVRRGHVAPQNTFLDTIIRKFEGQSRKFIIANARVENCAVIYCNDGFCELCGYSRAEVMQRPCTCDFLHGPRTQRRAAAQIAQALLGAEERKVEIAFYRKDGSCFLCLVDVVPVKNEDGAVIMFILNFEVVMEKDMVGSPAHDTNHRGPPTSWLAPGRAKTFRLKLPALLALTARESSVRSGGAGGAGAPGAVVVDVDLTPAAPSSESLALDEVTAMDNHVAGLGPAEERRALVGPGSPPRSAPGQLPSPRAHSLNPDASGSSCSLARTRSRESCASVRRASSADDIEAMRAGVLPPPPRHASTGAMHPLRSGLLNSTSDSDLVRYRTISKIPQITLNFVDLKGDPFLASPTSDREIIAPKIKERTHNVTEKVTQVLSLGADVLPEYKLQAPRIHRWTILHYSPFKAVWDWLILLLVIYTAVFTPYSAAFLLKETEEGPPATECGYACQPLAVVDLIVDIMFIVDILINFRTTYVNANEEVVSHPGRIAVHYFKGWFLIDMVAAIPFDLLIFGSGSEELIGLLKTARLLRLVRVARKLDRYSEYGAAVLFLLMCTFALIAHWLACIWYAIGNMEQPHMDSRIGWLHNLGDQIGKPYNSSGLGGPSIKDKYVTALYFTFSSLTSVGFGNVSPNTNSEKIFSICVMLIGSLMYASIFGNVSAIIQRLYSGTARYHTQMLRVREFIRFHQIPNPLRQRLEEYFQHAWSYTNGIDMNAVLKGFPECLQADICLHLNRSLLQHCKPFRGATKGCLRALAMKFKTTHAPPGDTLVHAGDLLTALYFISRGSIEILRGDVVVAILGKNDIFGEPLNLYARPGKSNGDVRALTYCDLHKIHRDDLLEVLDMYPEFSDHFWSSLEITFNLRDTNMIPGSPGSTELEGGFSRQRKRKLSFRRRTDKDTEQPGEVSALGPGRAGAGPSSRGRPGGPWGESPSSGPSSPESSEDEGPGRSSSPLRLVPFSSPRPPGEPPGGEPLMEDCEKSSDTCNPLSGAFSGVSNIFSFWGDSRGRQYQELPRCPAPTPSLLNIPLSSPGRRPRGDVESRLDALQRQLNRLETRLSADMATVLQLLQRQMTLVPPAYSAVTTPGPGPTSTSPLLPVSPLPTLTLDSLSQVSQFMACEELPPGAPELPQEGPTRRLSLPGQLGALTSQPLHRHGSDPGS
Outline: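 hERG K⁺ channel inhibition measured by IonWorks patch-clamp electrophysiology. Eight-point concentration-response curves made from 3-fold serial dilutions down from the maximum final assay concentration. Each curve generated on 2 occasions.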

[20] = Volume of distribution at steady state in NMRI mouse at 3 mg/kg, iv administered as bolus dose by UPLC-MS/MS analysis; assay type: ADME, organism-based; conditions: in vivo, read-out: Vdss; outline: as §3
Plasmodium yoelii = assay: Antiplasmodial activity against Plasmodium yoelli liver stage forms; assay type: functional, organism-based
[21] = Permeability of the compound at 10 uM incubated for 5 hrs by UPLC-MS/MS analysis based PAMPA method; assay type: ADME; conditions: read-out: permeability
Outline: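 PAMPA run on a lipid-oil-lipid tri-layer filter at pH 7.4. Compound at 10 μM in PBS (DMSO ≤5%) in donor wells, PBS in acceptor wells, kept 5 h at room temperature. Both compartments quantified by UPLC-MS/MS. Data accepted only when recovery exceeded 70%.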

Plasmodium falciparum [22] = assay: Antiplasmodial activity against drug resistant Plasmodium falciparum D6 by [3H]hypoxanthine incorporation assay; assay type: functional, organism-based; outline: as §4
[23] = Protein binding in CD1 mouse plasma measured after 5 hr by UPLC-MS/MS analysis based equilibrium dialysis method; assay type: ADME, cell-free; conditions: mouse, 5 h
Outline: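 Equilibrium dialysis of female CD1 mouse plasma spiked at 10 μg/mL (12-14 kDa membrane) against isotonic buffer for 5 h at ~37°C with shaking. Unbound fraction taken as the buffer/plasma peak-area ratio by UPLC-MS/MS. n=6 replicates, run in triplicate.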

[24] = Intrinsic clearance in CD1 mouse liver microsomes at 0.5 uM in presence of NADPH incubated upto 30 mins by UPLC-MS/MS analysis; assay type: ADME, Microsome; conditions: 0.5 h; outline: as §1
MRC5 = assay: Antiproliferative activity against human MRC5 cells assessed as reduction in cell viability after 68 hrs by resazurin dye based fluorescence assay; conditions: MRC5, 68 h
Outline: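 MRC-5 fibroblasts plated overnight as monolayers, exposed to compound pre-diluted in MEM for 68 h. Resazurin then added (final 50 μM) for 3 h, fluorescence read at ex 528/em 590 nm. Signal converted to % inhibition against high- and no-inhibition controls. Plates accepted at Z' > 0.5.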

[25] = AUC in NMRI mouse at 10 mg/kg, po administered as gavage by UPLC-MS/MS analysis; assay type: ADME, organism-based; set-up: dose 10 mg/kg; conditions: in vivo; outline: as §5
[26] = Clearance in NMRI mouse blood at 3 mg/kg, iv administered as bolus dose by UPLC-MS/MS analysis; assay type: ADME, organism-based; outline: as §3
Plasmodium falciparum [27] = assay: Antiplasmodial activity against drug resistant Plasmodium falciparum K1 by [3H]hypoxanthine incorporation assay; assay type: functional, organism-based; outline: as §4
Plasmodium falciparum [28] = assay: Antiplasmodial activity against drug resistant Plasmodium falciparum […] [3H]hypoxanthine incorporation assay; assay type: functional, organism-based; outline: as §4
Plasmodium berghei [29] = assay: Antiplasmodial activity against Plasmodium berghei ANKA infected in NMRI mouse assessed as reduction in parasitemia at 30 mg/kg, po QD for 4 days; assay type: functional; set-up: scale not given: the % may be the effect or the level left; conditions: time 4 day; outline: as §2
Plasmodium berghei [30] = assay: Antiplasmodial activity against Plasmodium berghei ANKA infected in NMRI mouse assessed as reduction in parasitemia at 10 mg/kg, po QD for 4 days; assay type: functional; set-up: scale not given: the % may be the effect or the level left; conditions: time 4 day; outline: as §2
Plasmodium falciparum [31] = assay: Antiplasmodial activity against drug resistant Plasmodium falciparum TM90C2A by [3H]hypoxanthine incorporation assay; assay type: functional, organism-based; outline: as §4
[32] = Intrinsic clearance in human liver microsomes at 0.5 uM in presence of NADPH incubated upto 30 mins by UPLC-MS/MS analysis; assay type: ADME, Microsome; conditions: 0.5 h; outline: as §1
Plasmodium falciparum [33] = assay: Antiplasmodial activity against drug resistant Plasmodium falciparum 7G8 by [3H]hypoxanthine incorporation assay; assay type: functional, organism-based; outline: as §4
Plasmodium falciparum [34] = assay: Antiplasmodial activity against drug resistant Plasmodium falciparum W2 by [3H]hypoxanthine incorporation assay; assay type: functional, organism-based; outline: as §4
[35] = Cmax in NMRI mouse at 10 mg/kg, po administered as gavage by UPLC-MS/MS analysis; assay type: ADME, organism-based; set-up: route oral, dose 10 mg/kg; conditions: in vivo; outline: as §5

## O=C(NCCN1CCCC1)c1cc(NCCC2CCOCC2)nc2ccc(Cl)cc12
[1]
  CLH: 0.8 mL/min/g
Plasmodium berghei [2]
  Activity: 98%
Plasmodium berghei [3]
  Survival: 8 days
[4]
  half-life: 2.9 h
[5]
  CLH: 3 mL/min/g
Plasmodium berghei [6]
  Activity: 90%
[7]
  solubility kinetic: 230 µM (≈ 99.1 µg/mL)
Plasmodium berghei [8]
  Survival: 10 days
[9]
  hepatic extraction ratio: 0.76
Plasmodium berghei [10]
  EC50: 14 nM
Plasmodium berghei [11]
  ED90: 1 mg/kg
Plasmodium berghei [12]
  Survival: 6 days
Plasmodium falciparum [13]
  EC50: 39 nM
Plasmodium berghei [14]
  Survival: 7 days
Plasmodium falciparum [15]
  EC50: 6 nM
Plasmodium falciparum [16]
  EC50: 0.9 nM
[17]
  bioavailability: 23%
[18]
  Tmax: 0.5 h
[19]
  IC50: > 11000 nM
[20]
  Vd: 7.4 L/kg
Plasmodium yoelii
  EC50: 1 nM
[21]
  Papp at 5 h, 10 µM: 4.8 ×10⁻⁶ cm/s
Plasmodium falciparum [22]
  EC50: 0.7 nM
[23]
  PPB: 77%
[24]
  CLH: 2 mL/min/g
MRC5
  EC50: 31000 nM
[25]
  AUC: 1210 ng·h/mL
[26]
  clearance: 34 mL/min/kg
Plasmodium falciparum [27]
  EC50: 0.8 nM
Plasmodium falciparum [28]
  EC50: 0.5 nM
Plasmodium berghei [29]
  Activity: 99.9%
Plasmodium berghei [30]
  Activity: 99.9%
Plasmodium falciparum [31]
  EC50: 0.5 nM
[32]
  CLH: 1 mL/min/g
Plasmodium falciparum [33]
  EC50: 0.7 nM
Plasmodium falciparum [34]
  EC50: 0.6 nM
[35]
  Cmax: 193 ng/mL
